The values that follow come from paper PMC10432377 (Journal of Applied Glycoscience, 2023).

By Km is commonly meant the concentration of substrate that gives half-maximal velocity.

Common to all, as to assay type: biochemical, Lacticaseibacillus casei
Holding throughout (settings): 80 mM sodium acetate pH 4.0, 37 °C

The subject of test [1] is LBCZ_0230. In words: p-nitrophenol release, A400. In outline:
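Purified recombinant His6-tagged enzyme (E. coli BL21(DE3), Ni²⁺ column) was assayed on p-nitrophenyl β-D-galactopyranoside over 0.0125-0.5 mM. Incubation ran at 37 °C for 10 min and was quenched with 1 M Na₂CO₃. p-Nitrophenol was measured at A400. Km was obtained by nonlinear Michaelis-Menten fitting, as mean ± SD of three independent experiments.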

For test [2], the system named is LBCZ_0230. In words: D-galactose release, L-arabinose/D-galactose assay kit. In outline:
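Recombinant C-terminally His6-tagged enzyme was expressed in E. coli BL21(DE3) and Ni²⁺-affinity purified. Lacto-N-biose I or galacto-N-biose at 0.1-2 mM was reacted with enzyme at 37 °C for 10 min. Reactions were stopped at 80 °C for 3 min and D-galactose was quantified. Km came from Michaelis-Menten nonlinear regression, as mean ± SD of three independent experiments.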

In test [3] the test system is LBCZ_0230. In words: o-nitrophenol release, A400. In outline:
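The enzyme was C-terminally His6-tagged, expressed in E. coli BL21(DE3) and purified on Ni²⁺ affinity. Protein was quantified by amino acid analysis. o-Nitrophenyl β-D-galactopyranoside at 0.05-1 mM was incubated with enzyme at 37 °C for 10 min and stopped with 1 M Na₂CO₃. Released o-nitrophenol was read at A400. Km was fitted by nonlinear Michaelis-Menten regression from three independent experiments (mean ± SD).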

Consider `O=[N+]([O-])c1ccc(O[C@@H]2O[C@H](CO)[C@H](O)[C@H](O)[C@H]2O)cc1` [pNPGal], for which the Km in the test on LBCZ_0230 [1] is 20.9 ± 1.3 µM.

For `CC(=O)N[C@H]1C(O)O[C@H](CO)[C@H](O)[C@@H]1O[C@@H]1O[C@H](CO)[C@H](O)[C@H](O)[C@H]1O` (stereo partly shown) [GNB], in the test on LBCZ_0230 [2], the Michaelis constant (Km) came to 707 ± 18 µM.

Regarding `O=[N+]([O-])c1ccccc1O[C@@H]1O[C@H](CO)[C@H](O)[C@H](O)[C@H]1O` [oNPGal], the Km in the test with LBCZ_0230 [3] is 50.1 ± 2.3 µM.

In the case of `CC(=O)N[C@H]1C(O)O[C@H](CO)[C@@H](O)[C@@H]1O[C@@H]1O[C@H](CO)[C@H](O)[C@H](O)[C@H]1O` (stereo partly shown) [LNB], the Km with LBCZ_0230 [2] came to 238 ± 5 µM.
